From ChEMBL document CHEMBL4145488, “Structure-based development of an osteoprotegerin-like glycopeptide that blocks RANKL/RANK interactions and reduces ovariectomy-induced bone loss in mice” (Eur J Med Chem, 2018) come the findings set out here.

Series [1] is described as follows: Drug metabolism assessed as alpha-chymotrypsin (unknown origin)-mediated compound degradation by measuring parent compound remaining after 8 hrs by HPLC analysis. It is filed as ADME. The following applies: human, read-out: Stability. In outline: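 Peptide exposed to α-chymotrypsin; percent residual peptide tracked by HPLC. Mean ± SEM of duplicate independent experiments.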

The target in series [2] is T1, Tumor necrosis factor ligand superfamily member 11 (Homo sapiens) (UniProt O14788).
T1 sequence (whole entry): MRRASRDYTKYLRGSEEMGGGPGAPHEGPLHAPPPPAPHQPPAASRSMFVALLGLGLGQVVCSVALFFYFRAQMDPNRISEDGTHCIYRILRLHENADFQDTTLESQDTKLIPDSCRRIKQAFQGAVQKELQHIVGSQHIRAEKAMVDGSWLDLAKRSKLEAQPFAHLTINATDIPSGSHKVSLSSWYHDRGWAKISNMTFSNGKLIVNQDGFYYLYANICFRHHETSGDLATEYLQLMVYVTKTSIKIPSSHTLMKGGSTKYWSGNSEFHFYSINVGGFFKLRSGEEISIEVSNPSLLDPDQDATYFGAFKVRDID
Briefly: Binding affinity to recombinant human sRANKL expressed in Escherichia coli assessed as dissociation constant by SPR assay. In outline:
(§1)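 SPR at 25 °C with recombinant sRANKL immobilized on a CM5 dextran chip at about 3500 RU. Surfaces regenerated between cycles with Gly-HCl at pH 2.5. kon, koff and Kd taken from kinetic fitting of the sensorgrams.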

The test system of series [3] is BMMC. The series can be described thus: Cytotoxicity against C57BL/6 mouse BMMC up to 100 uM after 48 hrs by CCK8 assay. It is filed as cell-based. In outline:
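BMMCs seeded at 1×10^5/mL and grown 24 h, then exposed to peptide at 0, 12.5, 25.0, 50.0 or 100.0 µM for 48 h. CCK-8 solution added for 2 h and absorbance read at 450 nm.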

Series [4] deals with T1, Tumor necrosis factor ligand superfamily member 11 (Homo sapiens). The series can be described thus: Binding affinity to recombinant human sRANKL expressed in Escherichia coli assessed as association constant by SPR assay. In a few lines:
as §1

Series [5] concerns BMMC. The series can be described thus: Inhibition of RANKL/mCSF-induced osteoclast differentiation in C57BL/6 mouse BMMC assessed as reduction in TRAP-positive multinucleated cells at 30 uM by microscopic method relative to control. Type of series: functional. The following applies: C57BL/6, BMMC.
Series [6] has as its target T2, Tumor necrosis factor ligand superfamily member 11 (Homo sapiens, UniProt O14788).
T2 sequence (O14788 whole entry): T1 sequence (whole entry)
The series can be described thus: (§2) Binding affinity to recombinant human sRANKL expressed in Escherichia coli by SPR assay. In a few lines: as §1

For series [7], the system named is BMMC. Briefly: Inhibition of RANKL/mCSF-induced osteoclast differentiation in C57BL/6 mouse BMMC assessed as reduction in TRAP-positive multinucleated cells by microscopic method. It is filed as functional, cell-based. The following applies: for IC50: C57BL/6, BMMC.
Series [8] deals with Mus musculus. Briefly: Inhibition of ovariectomy-induced trabecular bone loss in C57BL/6 mouse distal femur bone assessed as increase in bone surface area expressed per unit total volume at 20 mg/kg/day, ip after 6 weeks by micro-CT analysis. Type of series: functional, organism-based. In outline: (§3)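 Female C57BL/6 mice, 6 weeks old, ovariectomized, six per group; 20.0 mg/kg i.p. daily in saline, or saline vehicle, for 6 weeks. Femurs then scanned by micro-CT for BMD, Tb.N and BS/TV, with 2D/3D reconstruction.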

The test system of series [9] is Mus musculus. Briefly: Inhibition of ovariectomy-induced trabecular bone loss in C57BL/6 mouse assessed as reduction in TRAP-positive multinucleated cells in distal femur bone at 20 mg/kg/day, ip after 6 weeks by microscopic method. It is filed as functional, organism-based. In a few lines:
(§4)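 Female C57BL/6 mice, 6 weeks old, ovariectomized, six per group; 20.0 mg/kg i.p. daily in saline, or saline, for 6 weeks. Femurs fixed in 4 % paraformaldehyde for 4 days and decalcified in 10% EDTA for 2 weeks. 4 µm paraffin sections of the metaphysis stained with H&E (trabecular area) or TRAP (osteoclasts counted).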

Series [10] has as its system Mus musculus. Briefly: Inhibition of osteoclastogenesis in ovariectomized C57BL/6 mouse assessed as decrease in serum CTX-1 level at 20 mg/kg/day, ip after 6 weeks by ELISA. It is filed as functional, organism-based. In a few lines:
(§5)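 Female C57BL/6 mice, 6 weeks old, ovariectomized; six per group (sham, OVX with saline, OVX with peptide). Peptide given at 20.0 mg/kg i.p. daily in saline for 6 weeks. Blood centrifuged and serum stored at -80 °C; IL-6, TRAcp5B, CTX-1 and TNF-α measured by ELISA kits.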

For series [11], the system named is Mus musculus. Briefly: Inhibition of ovariectomy-induced trabecular bone loss in C57BL/6 mouse distal femur bone at 20 mg/kg/day, ip after 6 weeks by H and E staining based microscopic method. It is filed as functional, organism-based. In outline: as §4
The subject of series [12] is Mus musculus. Briefly: Inhibition of osteoclastogenesis in ovariectomized C57BL/6 mouse assessed as decrease in serum TNFalpha level at 20 mg/kg/day, ip after 6 weeks by ELISA. Type of series: functional, organism-based. In a few lines:
as §5

In series [13] the test system is Mus musculus. The series can be described thus: Inhibition of ovariectomy-induced trabecular bone loss in C57BL/6 mouse distal femur bone assessed as increase in bone mineral density at 20 mg/kg/day, ip after 6 weeks by micro-CT analysis. Type of series: functional, organism-based. In outline:
as §3

Series [14] has as its target Tumor necrosis factor ligand superfamily member 11/11A (Mus musculus) (UniProt O35235+O35305). The series can be described thus: Inhibition of RANKL/RANK protein-protein interaction in mouse RAW264.7 cells assessed as reduction in RANKL-stimulated NF-kB signaling pathway activation by measuring decrease in IkBalpha phosphorylation after 2 hrs by immunoblot assay. It is filed as cell-based. In a few lines:
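RAW264.7 cells (1×10^5/well) cultured 12 h, pretreated with or without peptide for 2 h, then stimulated with 300 ng/mL sRANKL for the indicated periods. Lysates (20 µg) run on SDS-PAGE and blotted for phospho-IκBα, IκBα and ERK2; ECL detection.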

Series [15] concerns Mus musculus. Briefly: Inhibition of osteoclastogenesis in ovariectomized C57BL/6 mouse assessed as decrease in serum IL-6 level at 20 mg/kg/day, ip after 6 weeks by ELISA. It is filed as functional, organism-based. In outline: as §5
Series [16] has as its system Mus musculus. Briefly: Inhibition of ovariectomy-induced trabecular bone loss in C57BL/6 mouse distal femur bone assessed as increase in bone volume expressed per unit total volume at 20 mg/kg/day, ip after 6 weeks by micro-CT analysis. Type of series: functional, organism-based. In outline: as §3
For series [17], the system named is Mus musculus. Briefly: Inhibition of ovariectomy-induced trabecular bone loss in C57BL/6 mouse distal femur bone assessed as increase in trabecular number at 20 mg/kg/day, ip after 6 weeks by micro-CT analysis. It is filed as functional, organism-based. In a few lines:
as §3

For series [18], the target named is T1, Tumor necrosis factor ligand superfamily member 11 (Homo sapiens). Described as §2. In outline:
as §1

In series [19] the test system is Mus musculus. The series can be described thus: Inhibition of osteoclastogenesis in ovariectomized C57BL/6 mouse assessed as decrease in serum TRAcp5B level at 20 mg/kg/day, ip after 6 weeks by ELISA. Type of series: functional, organism-based. In outline:
as §5

The source made the active and inactive calls. No cut-off for these calls is given here. Where a SMILES comes first, the peptide text is derived from it. Bridges are numbered along the chain shown (N, C = ends). Triazole bridges read from a SMILES are 1,4-linked. [ ]: non-standard residue; d: D form. The star is where a group is joined. NH(β-GlcNAc) = CC(=O)N[C@@H]1[C@@H](O)[C@H](O)[C@@H](CO)O[C@H]1N*; Dap(N3) = [N-]=[N+]=NC[C@H](N)C(=O)O; Sec = N[C@@H](C[SeH])C(=O)O; Pra = C#CC[C@H](N)C(=O)O

Sequence of Tumor necrosis factor ligand superfamily member 11/11A (Mus musculus) (O35235 139-316 limits assumed): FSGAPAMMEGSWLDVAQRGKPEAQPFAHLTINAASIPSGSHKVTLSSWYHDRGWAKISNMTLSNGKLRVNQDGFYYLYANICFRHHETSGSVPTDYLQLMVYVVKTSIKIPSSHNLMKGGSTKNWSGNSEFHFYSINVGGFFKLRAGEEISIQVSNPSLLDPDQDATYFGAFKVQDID
Sequence of Tumor necrosis factor ligand superfamily member 11/11A (Mus musculus) (O35305 31-625 partner limits assumed): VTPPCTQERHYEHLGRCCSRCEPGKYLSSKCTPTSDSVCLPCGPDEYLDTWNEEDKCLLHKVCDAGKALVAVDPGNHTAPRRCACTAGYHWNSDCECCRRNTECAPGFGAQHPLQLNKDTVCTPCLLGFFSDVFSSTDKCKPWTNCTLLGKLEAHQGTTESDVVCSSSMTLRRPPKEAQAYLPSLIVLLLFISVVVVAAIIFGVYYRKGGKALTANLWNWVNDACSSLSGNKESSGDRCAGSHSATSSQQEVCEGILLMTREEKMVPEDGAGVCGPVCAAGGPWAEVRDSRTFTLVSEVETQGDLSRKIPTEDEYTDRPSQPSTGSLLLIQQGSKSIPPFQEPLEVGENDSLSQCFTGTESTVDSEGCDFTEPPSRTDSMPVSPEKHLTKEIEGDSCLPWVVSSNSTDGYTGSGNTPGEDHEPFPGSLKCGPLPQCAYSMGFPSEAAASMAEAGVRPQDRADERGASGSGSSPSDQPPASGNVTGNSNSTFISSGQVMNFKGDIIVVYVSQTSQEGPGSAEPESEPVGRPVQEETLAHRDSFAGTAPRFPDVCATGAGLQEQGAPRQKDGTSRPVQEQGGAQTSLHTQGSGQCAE

For the compound `CC[C@H](C)[C@@H]1NC(=O)[C@H](CCC(=O)O)NC(=O)[C@H](CC(C)C)NC(=O)[C@H](Cc2ccc(O)cc2)NC(=O)[C@H](CCCNC(=N)N)NC(=O)CNC(=O)[C@H](CCC(=O)O)NC(=O)[C@H](CCCCN)NC(=O)[C@@H](NC(C)=O)CSSC[C@@H](C(=O)N[C@@H](CC(C)C)C(N)=O)NC(=O)[C@H](Cc2ccccc2)NC(=O)[C@H](CCC(=O)O)NC1=O` (Ac-CKEGRYLEIEFCL-NH2; disulfide 1-12), the remaining at 8 h in [1] stood at 38.5%. Besides, the Kapp in [2] turned out to be 0.0065 s⁻¹; in [4] it was 212 M⁻¹ s⁻¹. Besides, the Activity result in the series on BMMC [3] was “Non-Toxic”. In addition, the inhibition at 30 µM in the series on BMMC [5] amounted to 24.4%. The Kd in series [6] is 30.9 µM.
On to `CC[C@H](C)[C@H](NC(=O)[C@H](CC(C)C)NC(=O)[C@H](Cc1ccc(O)cc1)NC(=O)[C@@H]1CSSC[C@H](NC(=O)[C@@H](N)Cc2ccc(O)cc2)C(=O)N[C@@H](CCC(=O)O)C(=O)N[C@@H]([C@@H](C)CC)C(=O)N[C@@H](CCC(=O)O)C(=O)N[C@@H](Cc2ccccc2)C(=O)N1)C(=O)N[C@@H](CCCNC(=N)N)C(=O)O` (H-YCEIEFCYLIR-OH; disulfide 2-7), for which the IC50 in the series with BMMC [7] was 25.3 µM. Moreover, the values for the Kapp in series [2] and in [4] were 0.0013 s⁻¹ and 496 M⁻¹ s⁻¹, respectively. Further, in the series with BMMC [5], the inhibition at 30 µM came to 55.6%. In series [6], the dissociation constant Kd is 2.75 µM.
Take `CC[C@H](C)[C@@H]1NC(=O)[C@H](CCC(=O)O)NC(=O)[C@H](CC(C)C)NC(=O)[C@H](Cc2ccc(O)cc2)NC(=O)[C@H](CCCNC(=N)N)NC(=O)CNC(=O)[C@H](CCC(=O)O)NC(=O)[C@H](CCCCN)NC(=O)[C@@H](NC(C)=O)C[Se][Se]C[C@@H](C(=O)N[C@@H](CC(C)C)C(N)=O)NC(=O)[C@H](Cc2ccccc2)NC(=O)[C@H](CCC(=O)O)NC1=O` (Ac-[Sec]KEGRYLEIEF[Sec]L-NH2; diselenide 1-12): the Activity entry with BMMC [3] is recorded as “Non-Toxic”. In the series on BMMC [5], the inhibition at 30 µM worked out at 40.6%.
The like results for `CC[C@H](C)[C@@H]1NC(=O)[C@H](CCC(=O)O)NC(=O)[C@H](CC(C)C)NC(=O)[C@H](Cc2ccc(O)cc2)NC(=O)[C@H](CCCNC(=N)N)NC(=O)CNC(=O)[C@H](CCC(=O)O)NC(=O)[C@H](CCCCN)NC(=O)[C@@H](NC(C)=O)Cc2cn(nn2)C[C@@H](C(=O)N[C@@H](CC(C)C)C(N)=O)NC(=O)[C@H](Cc2ccccc2)NC(=O)[C@H](CCC(=O)O)NC1=O` (Ac-[Pra]KEGRYLEIEF[Dap(N3)]L-NH2; triazole 1-12) were, in that order, “Non-Toxic” and 42.1%.
For the compound `CC[C@H](C)[C@@H]1NC(=O)[C@H](CCC(=O)O)NC(=O)[C@H](CC(C)C)NC(=O)[C@H](Cc2ccc(O)cc2)NC(=O)[C@H](CCCNC(=N)N)NC(=O)CNC(=O)[C@H](CCC(=O)O)NC(=O)[C@H](CCCCN)NC(=O)[C@@H](NC(=O)[C@H](CC(=O)N[C@@H]2O[C@H](CO)[C@@H](O)[C@H](O)[C@H]2NC(C)=O)NC(C)=O)CSSC[C@@H](C(=O)N[C@@H](CC(C)C)C(N)=O)NC(=O)[C@H](Cc2ccccc2)NC(=O)[C@H](CCC(=O)O)NC1=O` (Ac-D(NH(β-GlcNAc))CKEGRYLEIEFCL-NH2; disulfide 2-13), the inhibition entry with Mus musculus [8], in the series with Mus musculus [9], with Mus musculus [10], in the series on Mus musculus [11], in the series with Mus musculus [12] and in the series with Mus musculus [13] was “Active” throughout. The inhibition result (in series [14]; with Mus musculus [15]; in the series with Mus musculus [16]; in the series with Mus musculus [17]; in the series on Mus musculus [19]) was “Active” in each case. For the same compound, in series [1], the remaining at 8 h was above 60.7%. The inhibition entry with BMMC [7] was “Dose-dependent effect”. The IC50 with BMMC [7] was determined as 28.5 µM. Further, the Kapp in series [2] was 0.0027 s⁻¹; in [4] it was 609 M⁻¹ s⁻¹. For the same compound, the Activity entry in the series on BMMC [3] is “Non-Toxic”; in [18] it was “Dose-dependent effect”. Further, the inhibition at 30 µM in the series on BMMC [5] amounted to 58.2%. Moreover, in [6], the Kd is 4.54 µM.
